The values below come from ChEMBL document CHEMBL1153046, “Synthesis and antitumor activity of substituted triazolo[4,3-a]pyrimidin-6-sulfonamide with an incorporated thiazolidinone moiety” (2009).

Common to all, as to format: functional
One assay concerns MCF7. Nature of the assay: Antiproliferative activity against human MCF7 cells assessed as cell growth at 100 uM after 48 hrs by alamar blue assay. The following applies: MCF7, 48 h, read-out: Activity. The gist of the method:
(§1)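 NCI three-cell-line primary screen. Cells are seeded and preincubated in microtiter plates. Compound is added at a single 10^-4 M concentration and cultures are incubated 48 h. The end-point is read with alamar blue. Results are given as percent growth relative to untreated control cells.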
Background: The colour change of resazurin is a common sign of viable cells or microbes.

A further assay deals with NCI-H460. Nature of the assay: Antiproliferative activity against human NCI-H460 cells assessed as cell growth at 100 uM after 48 hrs by alamar blue assay. Particulars: NCI-H460, 48 h, read-out: Activity. The gist of the method: as §1
A further assay relates to SF-268. In words: Antiproliferative activity against human SF268 cells assessed as cell growth at 100 uM after 48 hrs by alamar blue assay. Particulars: SF-268, 48 h, read-out: Activity. The gist of the method:
as §1

For the compound `COc1ccc(/C=N/c2nc3[nH]nc(C)n3c(=O)c2S(=O)(=O)NN2C(=O)CSC2c2ccc(OC)cc2)cc1` (stereo not drawn), the growth at 100 µM in the assay with MCF7 was 91%; in the assay on NCI-H460, 118%; with SF-268, 94%.

`COc1ccc(/C=N/c2nc3[nH]nc(C)n3c(=O)c2S(=O)(=O)N/N=C/c2ccc(Cl)cc2)cc1`: the values for the growth at 100 µM with MCF7, with NCI-H460 and in the assay with SF-268 were 93%, 73% and 101%, respectively.

Turning to `COc1ccc(/C=N/c2nc3[nH]nc(C)n3c(=O)c2S(=O)(=O)NN)cc1`, the results for the growth at 100 µM in the assay with MCF7, in the assay on NCI-H460 and with SF-268 were 43%, 45% and 55%, respectively.

Turning to `COc1ccc(/C=N/c2nc3[nH]nc(C)n3c(=O)c2S(=O)(=O)N/N=C/c2cccs2)cc1`, the growth at 100 µM in the assay with MCF7 is 66%; in the assay with NCI-H460, 13%; with SF-268, 62%.

Turning to `COc1ccc(/C=N/c2nc3[nH]nc(C)n3c(=O)c2S(=O)(=O)NN2C(=O)CSC2c2cccs2)cc1` (stereo not drawn), the figures for the growth at 100 µM in the assay on MCF7, with NCI-H460 and with SF-268 were 89%, 106% and 98%, respectively.

Regarding `COc1ccc(/C=N/c2nc3[nH]nc(C)n3c(=O)c2S(=O)(=O)NN2C(=O)C(CN3CCOCC3)SC2c2ccc(C)cc2)cc1` (stereo not drawn), the growth at 100 µM was 67% with MCF7, 63% in the assay with NCI-H460 and 82% in the assay with SF-268.

As to `COc1ccc(/C=N/c2nc3[nH]nc(C)n3c(=O)c2S(=O)(=O)NN2C(=O)CSC2c2ccc(C)cc2)cc1` (stereo not drawn), the growth at 100 µM in the assay with MCF7 came to 72%; with NCI-H460, 67%; in the assay with SF-268 it was 63%.

`COc1ccc(/C=N/c2nc3[nH]nc(C)n3c(=O)c2S(=O)(=O)N/N=C/c2ccc(C)cc2)cc1`: the growth at 100 µM was 87% in the assay on MCF7, 83% in the assay with NCI-H460 and 93% with SF-268.

Consider `COc1ccc(/C=N/c2nc3[nH]nc(C)n3c(=O)c2S(=O)(=O)NN2C(=O)C(CN3CCN(C)CC3)SC2c2ccc(C)cc2)cc1` (stereo not drawn), for which the figures for the growth at 100 µM with MCF7, in the assay with NCI-H460 and in the assay with SF-268 were 55%, 109% and 102%, respectively.

`COc1ccc(/C=N/c2nc3[nH]nc(C)n3c(=O)c2S(=O)(=O)Nc2ccc(Cl)cc2)cc1`: the growth at 100 µM in the assay on MCF7 amounted to 87%; in the assay on NCI-H460, 102%; in the assay on SF-268, 87%.

Turning to `COc1ccc(/C=N/c2nc3[nH]nc(C)n3c(=O)c2S(=O)(=O)NN2C(=O)C(CN3CCOCC3)SC2c2ccc(Cl)cc2)cc1` (stereo not drawn), the growth at 100 µM with MCF7 was 94%; in the assay on NCI-H460 it was 68%; in the assay on SF-268, 95%.

With `COc1ccc(/C=N/c2nc3[nH]nc(C)n3c(=O)c2S(=O)(=O)NN2C(=O)CSC2c2ccc(Cl)cc2)cc1` (stereo not drawn), the values for the growth at 100 µM with MCF7, in the assay on NCI-H460 and in the assay on SF-268 were 90%, 88% and 84%, respectively.

On to `COc1ccc(/C=N/NS(=O)(=O)c2c(/N=C/c3ccc(OC)cc3)nc3[nH]nc(C)n3c2=O)cc1`, for which the growth at 100 µM in the assay with MCF7 was 83%; in the assay on NCI-H460 it was 55%; in the assay with SF-268, 85%.

In the case of `COc1ccc(/C=N/c2nc3[nH]nc(C)n3c(=O)c2S(=O)(=O)NN2C(=O)C(CN3CCN(C)CC3)SC2c2ccc(Cl)cc2)cc1` (stereo not drawn), the values for the growth at 100 µM in the assay with MCF7, with NCI-H460 and in the assay on SF-268 were 102%, 86% and 106%, respectively.

On to `COc1ccc(/C=N/c2nc3[nH]nc(C)n3c(=O)c2S(=O)(=O)Nc2ccc(OC)cc2)cc1`, for which the growth at 100 µM in the assay with MCF7 turned out to be 86%; with NCI-H460 it was 82%; in the assay with SF-268 it was 91%.

Regarding `COc1ccc(/C=N/c2nc3[nH]nc(C)n3c(=O)c2S(=O)(=O)Nc2ccc(C)cc2)cc1`, the growth at 100 µM is 83% with MCF7, 89% in the assay on NCI-H460 and 85% with SF-268.
